Measured values pooled from the literature.
Target: Serine/threonine-protein kinase MAK (MAK, Homo sapiens, UniProt P20794)
Residues used in one study (P20794 1-623): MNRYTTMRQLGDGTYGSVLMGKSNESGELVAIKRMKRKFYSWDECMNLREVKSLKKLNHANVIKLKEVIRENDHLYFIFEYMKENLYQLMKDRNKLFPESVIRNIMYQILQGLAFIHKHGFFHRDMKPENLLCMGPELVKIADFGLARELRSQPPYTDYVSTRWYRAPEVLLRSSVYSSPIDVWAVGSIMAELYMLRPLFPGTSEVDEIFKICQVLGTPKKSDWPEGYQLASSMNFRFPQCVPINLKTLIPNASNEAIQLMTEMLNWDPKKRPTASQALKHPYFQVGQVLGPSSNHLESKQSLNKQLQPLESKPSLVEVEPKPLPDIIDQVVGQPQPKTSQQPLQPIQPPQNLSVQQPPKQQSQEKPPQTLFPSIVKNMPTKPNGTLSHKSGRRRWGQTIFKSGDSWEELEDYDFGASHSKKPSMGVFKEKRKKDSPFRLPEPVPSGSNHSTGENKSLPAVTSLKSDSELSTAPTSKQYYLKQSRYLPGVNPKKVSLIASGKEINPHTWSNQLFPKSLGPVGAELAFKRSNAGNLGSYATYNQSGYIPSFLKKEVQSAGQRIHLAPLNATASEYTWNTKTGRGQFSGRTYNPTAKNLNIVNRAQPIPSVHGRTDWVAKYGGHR

C[C@H]1CCN(c2nccc(-c3cnn4ncccc34)n2)C1  remaining binding (binding; 1 µM): 66%
O=C(N1CCS(=O)(=O)CC1)N1C[C@H](c2ccc(OC(F)(F)F)cc2)C[C@H](c2nc(C3CC3)no2)C1  remaining binding (binding, competition with immobilised ligand; 1 µM): 100%
O=C(c1ccc(Nc2ncc(Cl)c(-c3ccc(Cl)s3)n2)cc1)N1CCC(N2CCCC2)CC1  remaining binding (binding, competition with immobilised ligand; 1 µM): 85%
c1cncc(-c2cccc(Nc3nccc(NC4CCCCC4)n3)c2)c1  remaining binding (binding, competition with immobilised ligand; 10 µM): 61%
O=C(c1ccc(Nc2nccc(-c3cc4ccccc4s3)n2)cc1)N1CCC(N2CCCC2)CC1  remaining binding (binding, competition with immobilised ligand; 1 µM): 100%
COc1cnc(Nc2cccc(S(N)(=O)=O)c2)nc1N1CCN(c2ccccc2)C(=O)C1  remaining binding (binding, competition with immobilised ligand; 1 µM): 96%
NS(=O)(=O)c1cc(NC(=O)Cc2ccccc2)ccc1Oc1cccc(Cl)c1  remaining binding (cell-free assay, competition with immobilised ligand; 1 µM): 100%
O=C(NCCCN1CCOCC1)c1ccc(Nc2nccc(-c3cc4ccccc4s3)n2)cc1  remaining binding (binding, competition with immobilised ligand; 1 µM): 100%
N[C@@H]1CCN(c2nccc(-c3cnn4ncccc34)n2)C1  remaining binding (binding; 1 µM): 100%
CCCCN(CCCC)C(=O)CN1C[C@H](c2cc(OC)c3c(c2)OCO3)[C@@H](C(=O)O)[C@@H]1CC(C)(C)CCC  remaining binding (cell-free assay, competition with immobilised ligand; 1 µM): 100%
O=C(Nc1c[nH]nc1C(=O)NC1CCNCC1)c1cc(F)cc(F)c1  remaining binding (binding, competition with immobilised ligand; 1 µM): 78%
O=C(Nc1cnc(Oc2ccc(F)cc2)nc1)N1CCc2ncccc2[C@@H]1c1ccc(F)cc1  remaining binding (cell-free assay, competition with immobilised ligand; 1 µM): 100%
CN(C)c1ncc(F)c(-c2cnn3ncccc23)n1  remaining binding (binding; 1 µM): 91%
CCN1CCN(Cc2ccc(C(=O)Nc3ccc(C)c(Oc4ccc5c(c4)CC(=O)N5)c3)cc2C(F)(F)F)CC1  remaining binding (binding, competition with immobilised ligand; 1 µM): 100%
F[C@@H]1CCN(c2nccc(-c3cnn4ncccc34)n2)C1  remaining binding (binding; 1 µM): 86%
O=C(Nc1cccnn1)N1CCC(=Cc2cccc(Oc3ccc(C(F)(F)F)cn3)c2)CC1  remaining binding (cell-free assay, competition with immobilised ligand; 1 µM): 100%
COc1ccnn2ncc(-c3ccnc(N(C)C)n3)c12  remaining binding (binding; 1 µM): 100%
COc1ncc2cc3ccccc3nc2c1C#N  remaining binding (binding, competition with immobilised ligand; 5 µM): 87%
CN(C)c1nccc(-c2cnc3ncccn23)n1  remaining binding (binding; 1 µM): 100%
O=C(O)[C@H]1[C@H](Cn2nnc3ccccc3c2=O)CC[C@@H]1C(=O)c1ccc(OCCC2CCOCC2)cc1  remaining binding (binding, competition with immobilised ligand; 1 µM): 95%
Cc1cnn2ncc(-c3ccnc(N(C)C)n3)c2c1  remaining binding (binding; 1 µM): 46%
CNC(=O)Nc1ccc2c(c1)[C@@]1(CC2)OC(=O)N(CC(=O)N(Cc2ccc(F)cc2)[C@@H](C)C(F)(F)F)C1=O  remaining binding (cell-free assay, competition with immobilised ligand; 1 µM): 100%
